Results published in ChEMBL document CHEMBL4732057, “Design, synthesis and biological evaluation of second-generation benzoylpiperidine derivatives as reversible monoacylglycerol lipase (MAGL) inhibitors” (Eur J Med Chem, 2021).
Active and inactive are the calls of the source. The calls are words filed in the database; no cut-off is given here.

Assays:
[1] = target: T1, Monoacylglycerol lipase ABHD6 (Mus musculus) (UniProt Q8R2Y0); assay: Inhibition of ABHD6 in mouse brain membrane up to 30 uM preincubated for 25 mins followed by TAMRA-FP labeling addition and measured after 5 mins by competitive ABPP based analysis; format: cell membranes; conditions: dose microM <=30, time 30.0 min
T1 sequence (whole entry): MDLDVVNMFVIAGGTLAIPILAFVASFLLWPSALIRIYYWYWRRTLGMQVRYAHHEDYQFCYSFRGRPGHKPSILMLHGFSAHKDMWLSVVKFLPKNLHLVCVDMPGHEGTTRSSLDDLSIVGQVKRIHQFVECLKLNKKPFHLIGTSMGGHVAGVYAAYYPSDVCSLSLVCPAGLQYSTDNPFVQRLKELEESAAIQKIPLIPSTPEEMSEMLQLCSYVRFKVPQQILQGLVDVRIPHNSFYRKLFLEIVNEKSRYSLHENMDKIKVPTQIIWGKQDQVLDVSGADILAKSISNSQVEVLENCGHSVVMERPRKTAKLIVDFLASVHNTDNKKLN
Method in brief: (§1)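 Mouse brain membranes, 4 mg/mL in PBS, preincubated 25 min at 25 °C with compound at 10 µM or a range of concentrations. Labelled 5 min with TAMRA-FP at 125 nM final. Proteins resolved on 11% SDS-PAGE and scanned for fluorescence.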

[2] = target: T2, Monoglyceride lipase (Mus musculus) (UniProt O35678); assay: Inhibition of MAGL in mouse brain membrane at 10 uM preincubated for 25 mins followed by TAMRA-FP labeling addition and measured after 5 mins by competitive ABPP based analysis; format: cell membranes; conditions: time 30.0 min; method in brief: as §1
T2 sequence (whole entry): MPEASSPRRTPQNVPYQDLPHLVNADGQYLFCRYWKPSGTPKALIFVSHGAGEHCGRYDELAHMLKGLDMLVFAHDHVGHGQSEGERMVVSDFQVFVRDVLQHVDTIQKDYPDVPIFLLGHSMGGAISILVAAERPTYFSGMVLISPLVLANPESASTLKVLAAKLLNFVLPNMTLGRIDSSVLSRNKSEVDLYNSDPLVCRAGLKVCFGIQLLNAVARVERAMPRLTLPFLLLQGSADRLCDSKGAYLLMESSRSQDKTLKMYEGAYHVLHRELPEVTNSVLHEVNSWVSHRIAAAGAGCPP

[3] = target: T3, Monoglyceride lipase (Homo sapiens, UniProt Q99685); assay: Inhibition of human recombinant MAGL using 4-nitrophenylacetate as substrate incubated for 30 mins by microplate reader assay
T3 sequence (Q99685 whole entry): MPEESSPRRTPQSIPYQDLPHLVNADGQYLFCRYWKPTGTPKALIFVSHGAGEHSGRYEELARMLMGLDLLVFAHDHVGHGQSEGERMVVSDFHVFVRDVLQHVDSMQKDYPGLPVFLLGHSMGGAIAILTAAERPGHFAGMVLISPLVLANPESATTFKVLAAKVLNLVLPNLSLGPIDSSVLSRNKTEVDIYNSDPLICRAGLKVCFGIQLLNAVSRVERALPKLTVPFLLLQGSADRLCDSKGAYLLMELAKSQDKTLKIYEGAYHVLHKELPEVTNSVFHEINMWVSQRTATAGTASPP
Method in brief: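 Human recombinant MAGL, 11 ng/well, in 10 mM Tris pH 7.2 with 1 mM EDTA and 0.1 mg/mL BSA, at room temperature. 4-NPA 133.3 µM stock added; enzyme added last. Absorbance at 405 nm after 30 min, minus a no-enzyme blank for each concentration. Sigmoidal fit; duplicates of three independent experiments.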

[4] = Antiproliferative activity against human PDAC-3 cells assessed as inhibition of cell growth incubated for 72 hrs by SRB assay; format: functional, cell-based; conditions: PDAC-3, 72 h
Method in brief: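 Primary patient-derived PDAC-3 cells, cultured under 20 passages in RPMI-1640 with 10% NBCS. Compounds dissolved in DMSO and tested at 8 concentrations, 156.25 to 20 000 nM. Growth read by sulforhodamine-B assay.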

[5] = target: T4, Fatty-acid amide hydrolase 1 (Mus musculus) (UniProt O08914); assay: Inhibition of FAAH in mouse brain membrane up to 30 uM preincubated for 25 mins followed by TAMRA-FP labeling addition and measured after 5 mins by competitive ABPP based analysis; format: cell membranes; conditions: dose microM <=30, time 30.0 min; method in brief: as §1
T4 sequence (whole entry): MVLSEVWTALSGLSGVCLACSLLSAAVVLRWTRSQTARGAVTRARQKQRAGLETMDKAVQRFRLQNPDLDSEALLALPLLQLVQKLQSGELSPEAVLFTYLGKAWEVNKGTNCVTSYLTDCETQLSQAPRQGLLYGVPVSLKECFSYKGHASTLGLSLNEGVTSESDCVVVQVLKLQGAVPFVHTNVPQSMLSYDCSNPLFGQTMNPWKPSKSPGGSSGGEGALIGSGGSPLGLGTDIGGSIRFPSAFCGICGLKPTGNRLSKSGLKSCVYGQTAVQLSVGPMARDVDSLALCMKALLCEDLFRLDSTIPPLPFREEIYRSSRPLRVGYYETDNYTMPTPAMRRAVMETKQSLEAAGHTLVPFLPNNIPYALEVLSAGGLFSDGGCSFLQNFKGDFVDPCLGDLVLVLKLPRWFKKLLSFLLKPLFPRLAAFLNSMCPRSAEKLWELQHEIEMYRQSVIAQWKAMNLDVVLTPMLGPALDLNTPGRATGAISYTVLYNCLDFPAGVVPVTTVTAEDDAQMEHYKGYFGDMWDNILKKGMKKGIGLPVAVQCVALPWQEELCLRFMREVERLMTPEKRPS

[6] = target: T5, Lysophosphatidylserine lipase ABHD12 (Mus musculus) (UniProt Q99LR1); assay: Inhibition of ABHD12 in mouse brain membrane up to 30 uM preincubated for 25 mins followed by TAMRA-FP labeling addition and measured after 5 mins by competitive ABPP based analysis; format: cell membranes; conditions: dose microM <=30, time 30.0 min; method in brief: as §1
T5 sequence (whole entry): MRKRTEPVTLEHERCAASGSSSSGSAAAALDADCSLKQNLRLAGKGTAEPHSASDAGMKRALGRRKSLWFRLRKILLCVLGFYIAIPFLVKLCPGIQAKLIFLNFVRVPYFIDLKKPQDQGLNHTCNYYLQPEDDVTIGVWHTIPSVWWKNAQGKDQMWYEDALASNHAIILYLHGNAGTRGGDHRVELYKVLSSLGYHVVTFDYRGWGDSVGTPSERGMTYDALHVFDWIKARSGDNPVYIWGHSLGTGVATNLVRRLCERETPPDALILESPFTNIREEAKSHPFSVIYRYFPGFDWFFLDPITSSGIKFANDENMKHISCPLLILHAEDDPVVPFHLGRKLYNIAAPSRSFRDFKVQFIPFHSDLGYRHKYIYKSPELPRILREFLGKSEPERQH

[7] = target: Cannabinoid receptor 1 (Homo sapiens, UniProt P21554); assay: Displacement of [3H]CP55940 from human CB1 receptor incubated for 90 mins by radioligand binding assay
Sequence of Cannabinoid receptor 1 (P21554 whole entry): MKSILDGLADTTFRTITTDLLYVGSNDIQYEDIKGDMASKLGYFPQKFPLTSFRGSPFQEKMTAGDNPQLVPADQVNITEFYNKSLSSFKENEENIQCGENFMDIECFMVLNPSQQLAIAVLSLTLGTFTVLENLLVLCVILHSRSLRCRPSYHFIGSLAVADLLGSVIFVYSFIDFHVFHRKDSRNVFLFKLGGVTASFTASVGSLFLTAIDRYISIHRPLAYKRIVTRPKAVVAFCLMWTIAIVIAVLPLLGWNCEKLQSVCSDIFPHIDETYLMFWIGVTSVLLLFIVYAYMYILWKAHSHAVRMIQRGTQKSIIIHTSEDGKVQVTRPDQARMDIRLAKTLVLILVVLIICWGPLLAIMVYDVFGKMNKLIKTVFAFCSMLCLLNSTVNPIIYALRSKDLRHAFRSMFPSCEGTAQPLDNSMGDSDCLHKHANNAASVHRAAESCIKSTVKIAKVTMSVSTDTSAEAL
Method in brief: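 Membranes expressing hCB1 or hCB2 in 50 mM Tris-HCl, 2.5 mM EDTA, 5 mM MgCl2, 0.5% BSA, pH 7.4, incubated with compound and 0.5 nM [3H]CP55,940 for 90 min at 30 °C. Nonspecific binding with 10 µM […]; filtered and counted. Screening at 10 µM; two experiments in triplicate.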

Row | inhibition [1] | inhibition [2] | IC50 [3] | inhibition [5] | inhibition [6] | IC50 [7] | SMILES | IC50 [4]
1 | inactive | Active | 0.03 µM | inactive | inactive | > 10 µM | O=C(c1ccc(Sc2ccccc2)cc1)C1CCN(C(=O)c2cc(O)ccc2F)CC1 | 9.28 µM
2 | inactive | Active | 0.049 µM | inactive | inactive | > 10 µM | O=C(c1ccc(Cc2ccccc2)cc1)C1CCN(C(=O)c2cc(O)ccc2F)CC1 | 12.5 µM
3 | inactive | Active | 0.018 µM | inactive | inactive | > 10 µM | O=C(c1ccc(Sc2ccccc2)cc1)C1CCN(C(=O)c2cc(O)c(F)cc2F)CC1 | 14.6 µM
4 | inactive | Active | 0.036 µM | inactive | inactive | > 10 µM | O=C(c1ccc(Cc2ccccc2)cc1)C1CCN(C(=O)c2cc(O)c(F)cc2F)CC1 | 12 µM
